Data on six compounds can be found in ChEMBL document CHEMBL3797085, “Structure-Based Design and Synthesis of Novel Inhibitors Targeting HDAC8 from Schistosoma mansoni for the Treatment of Schistosomiasis” (J Med Chem, 2016).

Series [1] in a line: Cytotoxicity against HEK293 cells assessed as cell viability at 50 uM after 24 hrs by Alamar Blue assay relative to control. It counts as cell-based. As to conditions: human, read-out: Activity. A digest of the protocol:
(§1)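 AlamarBlue added after 24 h, incubated a further 21 h; resorufin fluorescence ex 560/em 590 nm. Triplicates; viability relative to untreated cells; daunorubicin positive control.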
(In general: The colour change of resazurin is a common sign of viable cells or microbes.)

In series [2] the target is T1, Histone deacetylase 8 (Schistosoma mansoni, UniProt A5H660).
T1 sequence (A5H660 whole entry): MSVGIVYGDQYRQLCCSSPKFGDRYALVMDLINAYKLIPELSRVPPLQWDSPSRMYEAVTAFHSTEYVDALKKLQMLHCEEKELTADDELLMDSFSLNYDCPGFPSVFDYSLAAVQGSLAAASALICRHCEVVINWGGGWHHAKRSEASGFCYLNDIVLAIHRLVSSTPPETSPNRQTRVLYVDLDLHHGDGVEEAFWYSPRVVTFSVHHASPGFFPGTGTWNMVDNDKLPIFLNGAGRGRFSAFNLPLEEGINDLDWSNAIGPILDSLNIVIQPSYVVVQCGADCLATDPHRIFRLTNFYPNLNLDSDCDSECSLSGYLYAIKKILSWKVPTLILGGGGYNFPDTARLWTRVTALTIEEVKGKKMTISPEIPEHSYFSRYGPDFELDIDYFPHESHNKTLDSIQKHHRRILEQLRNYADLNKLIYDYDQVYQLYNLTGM
As to the kind of experiment: Inhibition of recombinant Schistosoma mansoni HDAC8 expressed in Escherichia coli using Fluor de Lys as substrate preincubated for 90 mins followed by BML-KI176 addition measured after 45 mins by fluorescence assay. As to conditions: read-out: IC50. The method in brief: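 smHDAC8 produced in E. coli. Fluor de Lys kit: compound, Fluor de Lys-HDAC8 substrate (50 µM) and enzyme incubated 90 min at 37°C, then Developer II for 45 min at 30°C. Reaction stopped with trichostatin A (2 µM). Fluorescence read at ex 390/em 460 nm. IC50 given as mean ± S.E.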

In series [3] the target is T2, Histone deacetylase 1 (Homo sapiens, UniProt Q13547). Briefly: Inhibition of recombinant human HDAC1 using Cbz-(Ac)Lys-AMC as substrate at 10 uM preincubated for 90 mins followed by trypsin addition measured after 20 mins by fluorescence assay relative to control.
T2 sequence (Q13547 whole entry): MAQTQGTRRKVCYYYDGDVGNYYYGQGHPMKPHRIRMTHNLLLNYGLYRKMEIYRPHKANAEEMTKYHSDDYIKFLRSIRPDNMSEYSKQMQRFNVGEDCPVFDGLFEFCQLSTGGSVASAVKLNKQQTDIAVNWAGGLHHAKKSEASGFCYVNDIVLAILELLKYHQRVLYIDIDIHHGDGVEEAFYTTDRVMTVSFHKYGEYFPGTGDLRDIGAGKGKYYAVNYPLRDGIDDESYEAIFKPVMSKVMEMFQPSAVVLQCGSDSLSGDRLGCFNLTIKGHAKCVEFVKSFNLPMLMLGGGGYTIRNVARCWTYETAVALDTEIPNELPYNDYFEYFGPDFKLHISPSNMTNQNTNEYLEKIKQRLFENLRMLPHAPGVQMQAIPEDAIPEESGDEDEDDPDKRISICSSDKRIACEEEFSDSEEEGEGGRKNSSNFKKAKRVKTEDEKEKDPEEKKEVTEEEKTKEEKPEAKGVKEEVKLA
Series [4] concerns the target T3, Histone deacetylase 8 (Homo sapiens, UniProt Q9BY41).
T3 sequence (Q9BY41 whole entry): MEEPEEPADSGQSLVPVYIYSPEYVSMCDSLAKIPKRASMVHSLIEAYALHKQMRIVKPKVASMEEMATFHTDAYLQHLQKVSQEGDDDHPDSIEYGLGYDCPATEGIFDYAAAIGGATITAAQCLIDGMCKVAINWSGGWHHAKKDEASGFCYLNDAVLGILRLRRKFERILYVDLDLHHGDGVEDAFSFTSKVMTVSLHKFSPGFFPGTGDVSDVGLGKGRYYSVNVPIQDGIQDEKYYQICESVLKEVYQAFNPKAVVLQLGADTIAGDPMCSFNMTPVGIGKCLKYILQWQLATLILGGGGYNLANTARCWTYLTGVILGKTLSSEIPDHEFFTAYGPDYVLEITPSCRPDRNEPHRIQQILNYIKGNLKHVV
Briefly: Inhibition of recombinant human HDAC8 using Fluor de Lys as substrate preincubated for 90 mins followed by BML-KI176 addition measured after 45 mins by fluorescence assay. Particulars: read-out: IC50.

In series [5] the test system is Schistosoma mansoni. Briefly: Antiparasitic activity against schistosomula stage of Schistosoma mansoni assessed as parasite viability at 10 uM after 48 hrs by Alamar Blue assay relative to control. It counts as functional. The method in brief: (§2)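 Mechanically transformed S. mansoni schistosomula, 100 per well, in Medium 199 with 10% FCS, penicillin, streptomycin and rifampicin, held 3 h at 37°C/5% CO2 before use. […] Resazurin added at 48 h; fluorescence (ex 530/em 590 nm) read 24 h later, corrected for drug-medium background. Ethanol-killed larvae as dead control. Triplicate wells, two biological replicates.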

In series [6] the test system is Schistosoma mansoni. As to the kind of experiment: Antiparasitic activity against schistosomula stage of Schistosoma mansoni assessed as parasite viability after 48 hrs by Alamar Blue assay. It is filed as functional, organism-based. A digest of the protocol:
as §2

Series [7] concerns Schistosoma mansoni. Briefly: Antiparasitic activity against adult Schistosoma mansoni assessed as reduction in egg lying at 20 uM after 5 days by microscopy relative to control. It counts as functional. Also noted: scale not given: the % may be the effect or the level left. A digest of the protocol: (§3)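 Adult worm pairs perfused from infected hamsters; ten pairs per well in 2 mL M199 (pH 7.4, 10 mM HEPES, supplemented as for schistosomula), 37°C, 5% CO2. Cultured 5 days before adding inhibitors in DMSO; medium and inhibitor refreshed daily. Eggs in recovered, centrifuged medium counted by microscopy. Two biological replicates in triplicate.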

The test system of series [8] is Schistosoma mansoni. As to the kind of experiment: Antiparasitic activity against schistosomula stage of Schistosoma mansoni assessed as parasite viability at 20 uM after 1 to 2 days by microscopy. It counts as functional, organism-based. A digest of the protocol: (§4)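 Microscopy viability: 2,000 schistosomula per well in M199 (10 mM HEPES, pH 7.4, supplemented), 37°C, 5% CO2; inhibitor at 10 or 20 µM in DMSO, medium refreshed daily, up to 5 days. Dead larvae scored by granular appearance, tegumental defects and lack of motility; ≥300 larvae per time point; % viable larvae. Three biological replicates in duplicate.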

For series [9], the system named is Schistosoma mansoni. Briefly: Antiparasitic activity against adult Schistosoma mansoni assessed as reduction in egg lying at 10 uM after 5 days by microscopy relative to control. It is filed as functional, organism-based. The method in brief:
as §3

Series [10] concerns HEK293. Briefly: Cytotoxicity against HEK293 cells assessed as cell viability after 24 hrs by Alamar Blue assay. It counts as cell-based. As to conditions: Homo sapiens, HEK293, 24 h. A digest of the protocol:
as §1

Series [11] relates to Schistosoma mansoni. Briefly: Antiparasitic activity against schistosomula stage of Schistosoma mansoni assessed as parasite viability at 10 to 20 uM after 5 days by microscopy relative to control. It counts as functional, organism-based. A digest of the protocol: as §4
Series [12] concerns Schistosoma mansoni. Briefly: Antiparasitic activity against adult Schistosoma mansoni assessed as separation of male and female worm pairs at 20 uM after 5 days by microscopy relative to control. It counts as functional. A digest of the protocol: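 Hamster-perfused worm pairs, ten per well in 2 mL buffered supplemented M199 (10 mM HEPES, pH 7.4), 37°C, 5% CO2, pre-cultured 5 days, then inhibitor in DMSO at 10 or 20 µM; medium and compound renewed daily. Pairs still coupled counted daily by microscopy for up to 5 days. Two biological replicates in triplicate.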

Series [13] concerns Schistosoma mansoni. As to the kind of experiment: Antiparasitic activity against schistosomula stage of Schistosoma mansoni assessed as parasite viability at 20 uM after 48 hrs by Alamar Blue assay relative to control. It counts as functional. The method in brief: as §2
In series [14] the test system is Schistosoma mansoni. As to the kind of experiment: Antiparasitic activity against schistosomula stage of Schistosoma mansoni assessed as parasite viability at 10 uM measured within 2 days by microscopy. It counts as functional, organism-based. The method in brief:
as §4

Series [15] addresses T4, Protein deacetylase HDAC6 (Homo sapiens, UniProt Q9UBN7).
T4 sequence (Q9UBN7 whole entry): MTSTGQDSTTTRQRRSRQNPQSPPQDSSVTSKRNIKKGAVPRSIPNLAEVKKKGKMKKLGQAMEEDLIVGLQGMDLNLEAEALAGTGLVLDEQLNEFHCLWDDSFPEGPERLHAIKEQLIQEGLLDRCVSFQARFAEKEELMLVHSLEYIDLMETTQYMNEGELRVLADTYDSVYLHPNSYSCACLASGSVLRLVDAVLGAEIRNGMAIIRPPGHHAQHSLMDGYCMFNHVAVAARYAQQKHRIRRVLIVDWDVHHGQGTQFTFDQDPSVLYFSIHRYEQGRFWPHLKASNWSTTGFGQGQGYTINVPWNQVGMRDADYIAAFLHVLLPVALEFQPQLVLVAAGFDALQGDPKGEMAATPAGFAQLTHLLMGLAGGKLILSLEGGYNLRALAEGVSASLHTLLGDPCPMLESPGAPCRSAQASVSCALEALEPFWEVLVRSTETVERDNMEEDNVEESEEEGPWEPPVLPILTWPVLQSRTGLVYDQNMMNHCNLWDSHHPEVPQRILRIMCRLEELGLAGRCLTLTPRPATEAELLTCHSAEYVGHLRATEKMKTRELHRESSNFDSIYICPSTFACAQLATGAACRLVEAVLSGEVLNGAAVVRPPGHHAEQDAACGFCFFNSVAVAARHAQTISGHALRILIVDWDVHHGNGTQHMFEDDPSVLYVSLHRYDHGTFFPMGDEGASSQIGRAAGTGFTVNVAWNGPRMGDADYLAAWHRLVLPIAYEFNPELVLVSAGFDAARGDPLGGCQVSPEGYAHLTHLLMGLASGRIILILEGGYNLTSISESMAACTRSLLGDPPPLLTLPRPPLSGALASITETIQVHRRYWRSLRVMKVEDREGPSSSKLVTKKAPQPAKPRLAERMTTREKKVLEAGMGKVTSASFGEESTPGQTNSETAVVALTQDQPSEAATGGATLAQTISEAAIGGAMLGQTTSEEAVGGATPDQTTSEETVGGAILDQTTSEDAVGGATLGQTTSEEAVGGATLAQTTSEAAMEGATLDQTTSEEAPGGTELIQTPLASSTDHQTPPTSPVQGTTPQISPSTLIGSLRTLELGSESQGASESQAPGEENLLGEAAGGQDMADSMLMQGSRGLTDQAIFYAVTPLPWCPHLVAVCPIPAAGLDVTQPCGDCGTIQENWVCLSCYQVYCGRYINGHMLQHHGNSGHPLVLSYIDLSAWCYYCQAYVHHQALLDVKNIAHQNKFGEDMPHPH
Briefly: Inhibition of recombinant human HDAC6 using Cbz-(Ac)Lys-AMC as substrate preincubated for 90 mins followed by trypsin addition measured after 20 mins by fluorescence assay. Particulars: read-out: IC50.

In series [16] the target is T2, Histone deacetylase 1. As to the kind of experiment: Inhibition of recombinant human HDAC1 using Cbz-(Ac)Lys-AMC as substrate preincubated for 90 mins followed by trypsin addition measured after 20 mins by fluorescence assay. As to conditions: read-out: IC50.

Structures are written as SMILES. Activity calls are given as the source filed them. The rule behind the calls is not given here.

For orientation: IC50 means the concentration that inhibits the measured activity by half. For orientation: inhibition means the change of the read-out against control, counted positive when it falls. Usually EC50 stands for the concentration at which the effect is half-maximal.

For `Cc1ccc(C(=O)NO)cc1NC1CCCCC1`, the viability at 24 h, 50 µM in series [1] worked out at 70.2%. The IC50 in series [2] was determined as 600 nM; in [4], 104 nM. In addition, in series [3], the inhibition came out at 49.5%. Besides, in series [5], the Activity turned out to be 84.3%.
With `CN(C)c1cccc(C(=O)NO)c1`, in [1], the viability at 24 h, 50 µM amounted to 92.7%. Besides, the values for the IC50 in series [2] and in series [4] were 1580 nM and 70.2 nM, respectively. Also, in [3], the inhibition came out at 37.4%. Further, the Activity in series [5] stood at 92.6%.
Take `COc1ccc(C(=O)NO)cc1NC(=O)c1ccc(-c2ccccc2)cc1`: the Activity entry in series [6] was “Dose-dependent effect”; in series [7] it was 80%; in [5] it was 64.8%; in [12] it was 90%; in [13], 33.4%. Moreover, the EC50 in series [6] came out at 16100 nM. Moreover, the viability at 24 h, 50 µM in series [1] was determined as 12.3%. Moreover, the outcome in [8], in [9] and in series [14] was Active. The IC50 in [10] amounted to 199000 nM. Also, the outcome in series [11] was inactive.
As for `CCOc1ccc(C(=O)NO)cc1NC(=O)c1ccc(-c2ccccc2)cc1`, the Activity result in series [6] is “Dose-dependent effect”; in [5], 77.9%; in series [13], 35.8%. In addition, the IC50 was determined as 600 nM in series [15], 92 nM in series [2], 2080 nM in series [16] and 149 nM in series [4]. Further, the viability at 24 h, 50 µM in series [1] turned out to be 80.3%.
As for `O=C(NO)c1cccc(NCc2ccccc2)c1`, the values for the IC50 in [2] and in [4] were 1080 nM and 143 nM, respectively. The inhibition in series [3] was found to be 41.4%.
Regarding `O=C(NO)c1cccc(N(Cc2ccccc2)Cc2ccccc2)c1`, the IC50 came out at 8600 nM in series [15], 9290 nM in [2], 42300 nM in series [16] and 2190 nM in [4]. Moreover, the viability at 24 h, 50 µM in [1] was 7.7%. The figures for the Activity in [5] and in series [13] were 77.9% and 74.6%, respectively.
